Compounds with a hit are over-represented: about 2.1% of the library has one in this group of screens.
M1 antag: antagonists of human M1 muscarinic receptor | P11229 | CHO-K1 hM1, Fluo-8 calcium fluorescence, ACh EC80 antagonist | inhibition, % at 3 µM | actives 1.3% (n = 360,000);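 active = percent inhibition above its own plate's cutoff, namely the mean of that plate's compound wells plus 3 SD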;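 also: peak over basal fluorescence ratio during 140 s after agonist addition; 0% = ACh EC80 plus DMSO and 100% = DMSO alone without agonist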
Target sequence (P11229 whole entry, looked up): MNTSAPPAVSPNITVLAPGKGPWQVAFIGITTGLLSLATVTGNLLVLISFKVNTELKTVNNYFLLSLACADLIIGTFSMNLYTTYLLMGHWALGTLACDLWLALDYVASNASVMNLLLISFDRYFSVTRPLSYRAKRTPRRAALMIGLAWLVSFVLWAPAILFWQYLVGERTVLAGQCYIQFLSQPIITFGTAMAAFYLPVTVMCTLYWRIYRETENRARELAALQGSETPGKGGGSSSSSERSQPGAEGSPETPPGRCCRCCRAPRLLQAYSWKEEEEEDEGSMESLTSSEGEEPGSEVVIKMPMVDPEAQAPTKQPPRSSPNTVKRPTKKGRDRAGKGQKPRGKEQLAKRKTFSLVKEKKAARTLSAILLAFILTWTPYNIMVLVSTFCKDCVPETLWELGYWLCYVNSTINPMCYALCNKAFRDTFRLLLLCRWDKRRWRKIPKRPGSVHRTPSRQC
M1 PAM: positive allosteric modulators of human M1 muscarinic receptor | CHO-K1 hM1, Fluo-8 calcium fluorescence, ACh EC20; 0% = ACh EC20, 100% = maximal ACh | activation, % at 3 µM | actives 0.088% (n = 360,000) | P11229; in the data active = activation above about 19%, passing the limit was not always enough
M1 ag: human M1 muscarinic receptor agonism. CHO-K1 hM1, Fluo-8 calcium fluorescence, agonist mode; 0% DMSO, 100% acetylcholine EC100. actives 0.33% (n = 360,000). activation, % at 3 µM;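 active = activation above the run's mean compound activation plus 3 SD, cut at about 16% in these data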;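 also: peak over basal fluorescence ratio within a 140 s kinetic read after compound addition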
CHRM5 agonist: CHRM5 agonism in calcium assay; actives 0.19% (n = 360,000); activation, % at 3 µM; CHO-K1 hM5 cells, Fluo-8 calcium fluorescence; 0% DMSO wells, 100% maximal acetylcholine response; AID 624037;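 active = activation above the run's mean over test compounds plus 3 SD, cut at about 23% in these data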;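 also: signal is peak over basal fluorescence ratio across the kinetic read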
CHRM5 antagonist: blocks acetylcholine activation of human M5 receptor; inhibition, % at 3 µM; CHO-hM5 cells, Fluo-8 calcium fluorescence, ACh EC80; P08912; actives 0.59% (n = 360,000);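 active = inhibition above a per-plate cutoff, the mean of that plate's test compounds plus 3 SD, cut at about 27% in these data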;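 also: 0% = acetylcholine EC80 with DMSO and 100% = DMSO without agonist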
CHRM5 PAM: potentiates acetylcholine response at human M5 receptor | AID 624038 | P08912 | activation, % at 3 µM | actives 0.3% (n = 360,000) | CHO-K1 hM5, Fluo-8 calcium, ACh EC20 PAM; 0% = ACh EC20, 100% = ACh EC100;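 active = activation above the run cutoff, the mean activation of all test compounds plus 3 SD, cut at about 18% in these data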
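System: CHO-K1 hM5 cells. Reagent: acetylcholine, EC20 level. Compound dosing: single dose, 3 µM nominal final test concentration. Timing: Post-acetylcholine fluorescence recording 140 s. Detection: Fluo-8 calcium fluorescence. Read-out: % activation, ACh-normalized. Benchmarks: ACh EC20 and EC100 wells. Repeats: singlicate, one well per test compound.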
Numbers without * were called inactive.

SMILES | M1 antag | M1 PAM | M1 ag | CHRM5 agonist | CHRM5 antagonist | CHRM5 PAM
O=C(CCCN1C(=O)[C@H]2CC=CC[C@H]2C1=O)NCc1nc(-c2ccccc2)no1 | -1.2 | 4.5 | -2.8 | -0.7 | -1.2 | 2.7
O=C(CCc1nnc(Cc2ccc3c(c2)OCO3)o1)NCc1nc2ccccc2s1 | 5.7 | 0.7 | -2.6 | 2.0 | -5.5 | 1.2
CC(C)c1ccc(OCC(=O)Nc2ccc(S(=O)(=O)Nc3ccccn3)cc2)cc1 | -4.0 | 5.5 | 24.2* | 2.8 | 4.2 | 0.1
COc1ccc2c(c1)CC(N1CCN(C)CC1)c1cc(OC)ccc1S2 (configuration not stated) | 16.7 | -2.2 | 6.8 | -18.0 | 7.4 | -10.4
CCc1ccccc1NC(=O)CN1CCC(NC(=O)COC)CC1 | 5.5 | -0.5 | -3.9 | 0.7 | -5.5 | 2.6
CCN=C1SC(C(=O)Nc2cccc(Cl)c2)CC(=O)N1CC (configuration not stated) | 37.7* | -9.4 | 0.2 | 1.1 | 7.8 | -15.7
O=C(NCC(c1ccco1)N1CCCCC1)c1ccc(S(=O)(=O)Nc2ccccc2)cc1 (configuration not stated) | 32.4* | -24.6 | -4.3 | -3.6 | -2.5 | 1.9
CC(C)c1c(C(=O)N/N=C/c2ccc(C(F)(F)F)cc2)nnn1-c1nonc1N | -18.4 | 20.6 | 21.0* | 19.6 | -13.4 | 16.1
Cc1cc(C)n(-c2ccc(C(=O)N3CCC(CO)(Cc4ccccc4)CC3)cc2)n1 | -11.4 | 7.5 | -2.4 | 2.7 | 2.0 | -4.3
O=C(NC(=S)N1CCCCC1)c1cccnc1 | -13.7 | 7.8 | -1.9 | -0.8 | -3.4 | 3.6
O=C(CSc1ccc(-c2ccccn2)nn1)c1ccc(F)cc1 | -2.4 | 5.6 | -4.0 | 4.0 | 31.5* | 28.2*
O=C1CSC(c2ccccc2Br)N1c1ccc(Cl)cn1 (configuration not stated) | 58.7* | -22.0 | -6.4 | -18.5 | 6.6 | -31.4
Cc1c(Cc2ccc3c(c2)OCO3)sc(NC(=O)c2cccc3ccccc23)c1C(N)=O | 101.4* | -33.0 | -13.2 | 2.2 | 2.7 | 0.4
Cn1c(-c2c(N)n(CCCc3ccccc3)c3nc4ccccc4nc23)nc2ccccc21 | 18.9 | -7.7 | -1.3 | 0.3 | 13.2 | -4.2
CCC1=NN2C(=N)/C(=C/c3cc(C)n(Cc4ccccc4)c3C)C(=O)N=C2S1 | -3.3 | -18.6 | 19.9* | 23.9* | 2.6 | -26.4
COc1ccccc1Nc1nc(-c2sc(NC(=O)CC(C)C)nc2C)cs1 | -0.9 | 18.8 | 2.7 | 2.8 | -9.2 | 2.0
CCC(Oc1ccccc1)C(=O)Nc1ccc(S(=O)(=O)Nc2cc(C)on2)cc1 (configuration not stated) | -24.8 | 29.1* | -0.8 | -2.2 | -1.7 | 11.6
COc1ccc(C2CC(=O)Oc3c(C(C)C)ccc(C)c32)cc1 (configuration not stated) | -14.3 | 11.6 | 18.1* | 5.6 | -10.7 | 0.3
Cn1nc(C(F)(F)F)c(/C=N/OC(=O)c2ccccc2)c1Sc1ccc(Cl)cc1 | 5.5 | -2.6 | -2.1 | -1.2 | -4.4 | -1.7
Cc1ccc(Oc2ccc(OCC(=O)Nc3ccncc3)cc2)cc1 | 40.3* | -20.9 | 1.5 | 5.7 | 34.2* | -12.3
O=S1(=O)N=C(N2CCc3ccccc3C2)c2ccccc21 | 36.4* | -16.2 | -5.0 | -5.3 | 2.2 | -9.3
O=C(CN1C(=O)NC(Cc2ccccc2)C1=O)Nc1ccc(OC(F)(F)F)cc1 (configuration not stated) | 1.1 | 4.5 | -4.5 | 2.2 | 4.5 | 1.8
Cc1nnc(Nc2ccccc2)n(N)c1=O | -15.0 | 13.0 | -0.4 | -2.2 | 4.5 | 13.7
CSc1nc2ccccc2n1Cc1c(Cl)cccc1Cl | 21.2 | -20.2 | -6.1 | -12.4 | 9.9 | 20.9*
COc1ccc(NC(=O)NNC(=O)c2cc(C3CC3)nc3ccccc23)c(OC)c1 | -3.3 | 0.1 | -1.2 | -2.6 | 4.1 | -0.9
SMILES | M1 antag | M1 PAM | M1 ag | CHRM5 agonist | CHRM5 antagonist | CHRM5 PAM
CC(=O)Nc1c(Nc2ccccc2)c2ccccc2oc1=O | -3.7 | 12.5 | -6.5 | -1.5 | 6.4 | 2.8
CSc1nsc(SC)c1C(N)=O | 9.8 | 1.4 | -1.5 | -2.1 | 9.6 | 2.8
O/N=C1\CC/C(=N\O)c2nn(-c3ccccc3Cl)nc21 | -9.1 | 0.6 | 0.4 | 4.1 | 0.0 | -2.6
Cc1ccc(-n2nc3ccc(N)cc3n2)cc1Cl | -2.9 | 1.8 | -4.4 | 0.5 | 4.5 | -3.2
COc1cc(OC)cc(-c2cc3cc(F)ccc3cn2)c1 | 5.5 | -0.3 | -8.2 | -0.5 | 8.8 | -11.1
Cn1nc(C(F)(F)F)c(-c2ccc(Br)cc2)c1NC(=O)Nc1ccc(F)cc1F | 38.3* | -8.6 | 3.9 | 8.9 | 29.7* | -19.8
O=C(N/N=C/c1cccnc1)c1ccc(NC(=O)c2ccc(Cl)cc2)cc1 | -12.8 | 5.3 | -2.8 | -0.8 | -1.1 | 0.0
CSc1nsc(SC)c1C(=O)OCC(F)(F)F | -52.3 | 23.5* | -0.6 | -0.8 | -10.9 | 6.0
CCOC(=O)c1c(/N=C/N(C)C)sc(/C=N/Nc2ccccc2)c1-c1ccccc1 | 3.3 | -3.7 | -6.9 | 1.1 | -0.3 | -4.8
COc1cc(C2CC(=O)c3c([nH]c(C(=O)OCCOC(C)C)c3C)C2)cc(OC)c1OC (configuration not stated) | 14.7 | -18.5 | 2.3 | 6.5 | 18.4 | -24.4
O=C(C=Cc1ccccn1)c1ccccc1 | -16.6 | 12.0 | -2.6 | 9.4 | -32.3 | 29.4*
CC(=O)c1csc(CS(=O)(=O)c2ccccn2)n1 | 11.5 | -3.8 | -3.9 | 4.3 | 25.6 | 20.0*
O=C(CCn1nnc2ccccc21)Nc1nnc(Cc2ccccc2)s1 | -3.2 | 10.2 | -1.5 | -0.3 | 0.1 | 2.7
CCSc1nnc(NC(=O)c2ccc(Br)s2)s1 | 6.5 | -2.5 | -3.2 | 1.7 | -7.1 | -2.8
Cc1cc(C)n(-c2ccc(F)cc2CN2CCN(Cc3ccccc3)C(CCO)C2)n1 (configuration not stated) | 39.5* | -18.7 | -6.5 | -14.6 | 8.1 | 4.8
Cn1ncc(Cl)c1C(=O)N1CCN(c2ccc(Cl)c(Cl)c2)CC1 | 21.2 | -3.5 | 4.6 | 2.5 | 29.1* | -15.3
O=C1NC2c3c(I)sc(I)c3C(=O)C2O1 (configuration not stated) | 0.8 | 1.2 | 1.0 | 10.6 | 10.0 | -3.1
CN(C)c1cc[n+](CC(=O)Nc2cc(C(F)(F)F)ccc2Cl)cc1 | -20.2 | 0.1 | -8.3 | -6.3 | -2.8 | -1.0
